Measured values of several laboratories.
Lines come from different studies, so protocols differ.
Matrix: plasma

CC(C)(O)c1ccccc1-c1ccc2[nH]c(/C=C/c3ccc(C(F)(F)F)cc3)nc2c1 gave an AUC(0-inf) of 7820 ng·h/mL (male human; oral; 50 mg; single dose, fasted, healthy volunteers).
The AUC(0-inf) of CCc1nc2c(C)cc(N3CCN(CC(=O)N4CC(O)C4)CC3)cn2c1N(C)c1nc(-c2ccc(F)cc2)c(C#N)s1 is reported as 2400 ng·h/mL (human; oral; 60 mg; single dose, fed, healthy volunteers).
CC(C)n1cc(C#N)c2cc(-n3cc(C(=O)O)cn3)ccc21 gave an AUC(0-inf) of 44300 ng·h/mL (human; oral; 200 mg; single dose, fasted, healthy volunteers).
The AUC(0-inf) of CO[C@H]1/C=C\C=C(/C)C(=O)NC2=CC(=O)C(NCCN(C)C)=C(C[C@@H](C)C[C@H](OC)[C@H](O)[C@@H](C)/C=C(\C)[C@@H]1OC(N)=O)C2=O is reported as 4140 ng·h/mL (human; intravenous; 27 mg/m²; patients, infusion).
For O=C(/C=C/c1cccc(S(=O)(=O)Nc2ccccc2)c1)NO, the AUC(0-inf) was 86400 ng·h/mL (human; intravenous; 2000 mg/m²; patients).
With CN(C)CCCNC(=O)/C(=C/CCCCC(=O)NO)COc1cccc2ccccc12 the AUC(0-inf) was 30700 ng·h/mL (human; intravenous; 187.5 mg/m²; single dose).
Nc1ccc(-c2nc([C@H]3CCc4cc(-c5cc(Cl)ccc5-n5cnnn5)cc(=O)n43)c(F)[nH]2)c(F)n1 gave an AUC(0-inf) of 15900 ng·h/mL (human; oral; 80 mg; single dose, fed).
The AUC(0-inf) of COC(=O)N[C@@H](C)CNc1nccc(-c2cn(C(C)C)nc2-c2cc(Cl)cc(NS(C)(=O)=O)c2F)n1 is reported as 1880 ng·h/mL (human; oral; 50 mg; single dose).
With COc1ccc(-n2nc(C(N)=O)c3c2C(=O)N(c2ccc(N4CCCCC4=O)cc2)CC3)cc1 the AUC(0-inf) was 3410 ng·h/mL (male human; oral; 25 mg; single dose).
For CCc1cnn2c(NCc3ccc[n+]([O-])c3)cc(N3CCCC[C@H]3CCO)nc12, the AUC(0-inf) was 796 ng·h/mL (human; intravenous; 9 mg/m²; patients).
For C[C@@H](Oc1ccc(S(C)(=O)=O)cc1C(=O)N1C[C@@H]2C[C@]2(c2cc(C(F)(F)F)on2)C1)C(F)(F)F, the AUC(0-inf) was 9.17 µM·h (human; oral; 25 mg; fasted, tablet).
For COc1ccc(-n2nc(C(N)=O)c3c2C(=O)N(c2ccc(N4CCCCC4=O)cc2)CC3)cc1, the AUC(0-inf) was 2530 ng·h/mL (human; oral; 10 mg; single dose, healthy volunteers).
With CS(=O)(=O)CCC#N the AUC(0-inf) was 327000 ng·h/mL (human; oral; 300 mg; single dose, fasted).
With CC(C)[C@](O)(c1ccc2cc(OC(F)F)c(OC(F)F)cc2c1)c1c[nH]nn1 the AUC(0-inf) was 84600 ng·h/mL (female human; oral; 750 mg; single dose).
Cn1cc(-c2ccc(S(=O)(=O)[C@@H]3C[C@@H](C(=O)NC4(C#N)CC4)N(C(=O)C4(C(F)(F)F)CC4)C3)c(C(F)(F)F)c2)cn1 gave an AUC(0-inf) of 44.9 ng·h/mL (human; oral; 1 mg; single dose, fasted, healthy volunteers).
O=C(Nc1c(Cl)cncc1Cl)c1ccc(OC(F)F)c(OCC2CC2)c1 gave an AUC(0-inf) of 65.1 ng·h/mL (human; oral; 0.5 mg; single dose, fasted).
With CNC(=O)c1ccccc1Sc1ccc2c(/C=C/c3ccccn3)n[nH]c2c1 the AUC(0-inf) was 197 ng·h/mL (human; oral; 5 mg; single dose, fasted).
FC(F)(F)c1ccc(CNc2ccc(Cc3c[nH]c4ncc(Cl)cc34)cn2)cn1 gave an AUC(0-inf) of 61300 ng·h/mL (male human; oral; 400 mg; single dose, healthy volunteers).
The AUC(0-inf) of C=C(F)C(=O)N1CCN(c2nc(OC[C@@H]3CCCN3C)nc3c2CCN(c2cccc4cccc(Cl)c24)C3)C[C@@H]1CC#N is reported as 37100 ng·h/mL (human; oral; 600 mg; single dose, fasted).
For CO[C@H]1CC[C@H](N2C(=O)CNc3ncc(-c4ccc(C(C)(C)O)nc4)nc32)CC1, the AUC(0-inf) was 378 ng·h/mL (human; oral; 15 mg; patients).
With C[C@@]1(c2cc(NC(=O)c3ccc(C#N)cn3)ccc2F)C=CSC(N)=N1 the AUC(0-inf) was 259 ng·h/mL (human; oral; 3 mg; single dose).
For CC(C)(Sc1ccncc1-c1ccc(C#N)c2ccccc12)C(=O)O, the AUC(0-inf) was 1270 ng·h/mL (male human; oral; 40 mg; single dose, fasted, healthy volunteers).
COc1ccc2[nH]c([S+]([O-])Cc3ncc(C)c(OC)c3C)nc2c1 (stereo not shown) has an AUC(0-inf) of 2.46 ng·h/mL (male human; oral; 100 µg).
COc1ccc([C@@H]2CN(C(=O)[C@@H](O)CO)C[C@@]2(C)[C@@H](C)O)cc1OC1CN(c2ccc(C)cn2)C1 has an AUC(0-inf) of 3160 ng·h/mL (human; oral; 10 mg; single dose, healthy volunteers).
For CCCOc1ccc([C@H]2CNC(=O)N2c2ccc3[nH]cnc3c2)cc1, the AUC(0-inf) was 2110 ng·h/mL (human; oral; 200 mg; fasted, healthy volunteers).
